Laboratory results from ChEMBL document CHEMBL3393015, “Design, synthesis and evaluation of marinopyrrole derivatives as selective inhibitors of Mcl-1 binding to pro-apoptotic Bim and dual Mcl-1/Bcl-xL inhibitors” (Eur J Med Chem, 2015).
Activity calls are given as the source filed them. No cut-off for these calls is given here.

How the values were obtained:
[1] = system: MDA-MB-468; assay: Reduction in Mcl1 level in human MDA-MB-468 cells at 10 uM; type: functional, cell-based
How it was run: (§1)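 Human MDA-MB-468 breast cancer cells were exposed to the derivatives at 3 μM, and some at up to 10 μM. Cells were then processed for western blotting. Read-outs were Mcl-1 protein level and caspase 3 cleavage, used as the apoptosis marker.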

[2] = system: MDA-MB-468; assay: Induction of apoptosis in human MDA-MB-468 cells assessed as caspase 3 activity at 3 uM for 16 hrs
[3] = system: MDA-MB-468; assay: Reduction in Mcl1 level in human MDA-MB-468 cells at 3 uM; type: functional, cell-based; how it was run: as §1
[4] = molecular target: Bcl-xL/Bcl-2-like protein 11 (Homo sapiens, UniProt Q07817); assay: Inhibition of Bcl-xL/Bim (unknown origin) by ELISA; type: protein assay
Bcl-xL/Bcl-2-like protein 11, sequence (Q07817 whole entry): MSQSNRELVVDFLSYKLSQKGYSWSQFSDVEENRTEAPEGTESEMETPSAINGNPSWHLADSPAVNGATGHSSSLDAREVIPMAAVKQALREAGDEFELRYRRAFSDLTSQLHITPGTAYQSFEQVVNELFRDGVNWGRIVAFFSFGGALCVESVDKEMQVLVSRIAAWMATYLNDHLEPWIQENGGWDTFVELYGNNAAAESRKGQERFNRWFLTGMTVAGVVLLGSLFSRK
Bcl-xL/Bcl-2-like protein 11, sequence (O43521 whole entry, further chain): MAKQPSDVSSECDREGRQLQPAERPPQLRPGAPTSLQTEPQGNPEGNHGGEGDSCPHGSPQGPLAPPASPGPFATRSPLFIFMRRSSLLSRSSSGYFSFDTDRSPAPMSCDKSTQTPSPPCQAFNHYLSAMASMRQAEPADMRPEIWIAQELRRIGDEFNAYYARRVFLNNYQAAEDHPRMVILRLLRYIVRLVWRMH

[5] = molecular target: Induced myeloid leukemia cell differentiation protein Mcl-1/Bcl-2-like protein 11 (Homo sapiens, UniProt Q07820); assay: Inhibition of Mcl1/Bim (unknown origin) by ELISA; type: protein assay
Induced myeloid leukemia cell differentiation protein Mcl-1/Bcl-2-like protein 11, sequence (Q07820 whole entry): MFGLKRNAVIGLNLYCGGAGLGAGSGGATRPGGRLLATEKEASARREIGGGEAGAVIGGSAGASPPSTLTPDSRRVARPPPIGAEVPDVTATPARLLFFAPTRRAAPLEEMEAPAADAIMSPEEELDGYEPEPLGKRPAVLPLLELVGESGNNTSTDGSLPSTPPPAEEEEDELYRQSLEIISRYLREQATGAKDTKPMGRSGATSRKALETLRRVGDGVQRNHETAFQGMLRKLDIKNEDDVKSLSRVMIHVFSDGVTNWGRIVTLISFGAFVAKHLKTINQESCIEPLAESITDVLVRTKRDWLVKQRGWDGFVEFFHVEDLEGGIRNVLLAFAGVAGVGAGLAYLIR
Induced myeloid leukemia cell differentiation protein Mcl-1/Bcl-2-like protein 11, sequence (O43521 whole entry, further chain): as the sequence (O43521 whole entry, further chain) above

[6] = system: MDA-MB-468; assay: Induction of apoptosis in human MDA-MB-468 cells assessed as caspase 3 activity at 10 uM for 16 hrs; type: functional, cell-based; how it was run: as §1

SMILES | Activity [1] | Activity [2] | Activity [3] | IC50 [4] | IC50 [5] | Activity [6]
CCc1ccc(C(=O)c2[nH]c(Cl)c(Cl)c2-n2c(C(=O)c3ccc(CC)cc3O)cc(Cl)c2Cl)c(O)c1 | Active | Active |  |  |  | 
CCOC(=O)CSc1ccc(C(=O)c2[nH]c(Cl)c(Cl)c2-n2c(C(=O)c3ccc(SCC(=O)OCC)cc3O)cc(Cl)c2Cl)c(O)c1 |  |  | inactive |  |  | 
O=C(c1ccccc1O)c1[nH]c(Cl)c(Cl)c1-n1c(C(=O)c2cc(Cl)ccc2O)cc(Cl)c1Cl | inactive | inactive |  | 18.3 µM | 3.9 µM | 
O=C(c1ccccc1O)c1[nH]c(Cl)c(Cl)c1-n1c(C(=O)c2ccc(F)cc2O)cc(Cl)c1Cl | Active | Active |  | 21.3 µM | 9.6 µM | 
COc1ccccc1C(=O)c1[nH]c(Cl)c(Cl)c1-n1c(C(=O)c2ccc(Cl)cc2OC)cc(Cl)c1Cl | inactive |  |  | 9.5 µM | 8 µM | inactive
CC(C)(C)OC(=O)Cn1cc(-c2ccc(C(=O)c3[nH]c(Cl)c(Cl)c3-n3c(C(=O)c4ccc(-c5cn(CC(=O)OC(C)(C)C)nn5)cc4O)cc(Cl)c3Cl)c(O)c2)nn1 | inactive |  |  | 8.1 µM | 5.1 µM | inactive
C#Cc1ccc(C(=O)c2[nH]c(Cl)c(Cl)c2-n2c(C(=O)c3ccc(C#C)cc3O)cc(Cl)c2Cl)c(O)c1 | Active | Active |  |  |  | 
CCCCCCCCn1cc(-c2ccc(C(=O)c3[nH]c(Cl)c(Cl)c3-n3c(C(=O)c4ccc(-c5cn(CCCCCCC)nn5)cc4O)cc(Cl)c3Cl)c(O)c2)nn1 |  |  |  | 0.5 µM | 0.6 µM | 
Cn1c(Cl)c(Cl)c(-n2c(C(=O)c3ccccc3O)cc(Cl)c2Cl)c1C(=O)c1ccccc1O |  |  |  | 7.9 µM | > 100 µM | 
O=C(c1ccc(-c2cn(Cc3ccccc3)nn2)cc1O)c1[nH]c(Cl)c(Cl)c1-n1c(C(=O)c2ccc(-c3cn(Cc4ccccc4)nn3)cc2O)cc(Cl)c1Cl | inactive |  |  | 1.6 µM | 3.3 µM | inactive
O=C(c1ccc(OS(=O)(=O)C(F)(F)F)cc1O)c1[nH]c(Cl)c(Cl)c1-n1c(C(=O)c2ccccc2O)cc(Cl)c1Cl | Active | Active |  | 2.1 µM | 1 µM | 
C=Cc1ccc(C(=O)c2[nH]c(Cl)c(Cl)c2-n2c(C(=O)c3ccc(C=C)cc3O)cc(Cl)c2Cl)c(O)c1 | Active | Active |  | 3.5 µM | 3.7 µM | 
CC(C)(C)OC(=O)Cn1cc(-c2cc(O)c(C(=O)c3[nH]c(Cl)c(Cl)c3-n3c(C(=O)c4cc(Cl)c(-c5cn(CC(=O)OC(C)(C)C)nn5)cc4O)cc(Cl)c3Cl)cc2Cl)nn1 |  |  |  | 14 µM | 1.6 µM | 
O=C(c1ccc(C(F)(F)F)cc1O)c1[nH]c(Cl)c(Cl)c1-n1c(C(=O)c2ccc(C(F)(F)F)cc2O)cc(Cl)c1Cl | Active | Active |  | 9.7 µM | 8.1 µM | 
O=C(O)CSc1ccc(C(=O)c2[nH]c(Cl)c(Cl)c2-n2c(C(=O)c3ccc(SCC(=O)O)cc3O)cc(Cl)c2Cl)c(O)c1 | inactive |  |  | > 100 µM |  | inactive
O=C(c1cc(Cl)c(O)cc1O)c1[nH]c(Cl)c(Cl)c1-n1c(C(=O)c2cc(Cl)c(O)cc2O)cc(Cl)c1Cl | inactive |  |  | > 50 µM | 10.7 µM | inactive

SMILES | Activity [1] | Activity [2] | Activity [3] | IC50 [4] | IC50 [5] | Activity [6]
O=C(c1ccccc1O)c1[nH]c(Cl)c(Cl)c1-n1c(C(=O)c2cc(F)ccc2O)cc(Cl)c1Cl | Active |  |  | 13.3 µM | 8.9 µM | Active
O=C(O)Cn1cc(-c2ccc(C(=O)c3[nH]c(Cl)c(Cl)c3-n3c(C(=O)c4ccc(-c5cn(CC(=O)O)nn5)cc4O)cc(Cl)c3Cl)c(O)c2)nn1 | inactive |  |  | > 50 µM |  | inactive
Cc1cc(O)c(C(=O)c2[nH]c(Cl)c(Cl)c2-n2c(C(=O)c3cc(Cl)c(C)cc3O)cc(Cl)c2Cl)cc1Cl | Active | Active |  |  |  | 
O=C(c1ccc(P(=O)(O)O)cc1O)c1[nH]c(Cl)c(Cl)c1-n1c(C(=O)c2ccc(P(=O)(O)O)cc2O)cc(Cl)c1Cl | inactive |  |  |  |  | inactive
O=C(c1ccc(-c2cn(-c3ccccc3)nn2)cc1O)c1[nH]c(Cl)c(Cl)c1-n1c(C(=O)c2ccc(-c3cn(-c4ccccc4)nn3)cc2O)cc(Cl)c1Cl |  |  |  | 0.8 µM | 1.5 µM | 
O=C(c1ccccc1O)c1[nH]c(Cl)c(Cl)c1-n1c(C(=O)c2ccc(Cl)cc2O)cc(Cl)c1Cl | Active |  |  | 9.2 µM | 6.5 µM | Active
O=C(c1ccc(-c2cn(C3CCCCC3)nn2)cc1O)c1[nH]c(Cl)c(Cl)c1-n1c(C(=O)c2ccc(-c3cn(C4CCCCC4)nn3)cc2O)cc(Cl)c1Cl | inactive |  |  | 3.8 µM | 1.4 µM | inactive
O=C(O)Cn1cc(-c2cc(O)c(C(=O)c3[nH]c(Cl)c(Cl)c3-n3c(C(=O)c4cc(Cl)c(-c5cn(CC(=O)O)nn5)cc4O)cc(Cl)c3Cl)cc2Cl)nn1 | inactive |  |  | > 50 µM |  | inactive
O=C(c1ccccc1O)c1[nH]c(Cl)c(Cl)c1-n1c(C(=O)c2ccccc2O)cc(Cl)c1Cl |  |  |  | 16.4 µM |  | 
O=C(c1ccc(O)cc1O)c1[nH]c(Cl)c(Cl)c1-n1c(C(=O)c2ccc(O)cc2O)cc(Cl)c1Cl | inactive |  |  | > 50 µM | 39.5 µM | inactive
O=C(c1ccccc1O)c1[nH]c(Cl)c(Cl)c1-n1c(C(=O)c2c(O)cccc2F)cc(Cl)c1Cl | inactive |  |  | 43.7 µM | 13.1 µM | inactive
CC1(C)CCC(c2ccc(Cl)cc2)=C(CN2CCN(c3ccc(C(=O)NS(=O)(=O)c4ccc(N[C@H](CCN5CCOCC5)CSc5ccccc5)c(S(=O)(=O)C(F)(F)F)c4)cc3)CC2)C1 |  |  | inactive |  |  | 
O=C(c1ccccc1O)c1[nH]c(Cl)c(Cl)c1-n1c(C(=O)c2cccc(Cl)c2O)cc(Cl)c1Cl |  |  |  | 10.1 µM | 4.1 µM | 
CCOC(=O)Cn1cc(-c2ccc(C(=O)c3[nH]c(Cl)c(Cl)c3-n3c(C(=O)c4ccc(-c5cn(CC(=O)OCC)nn5)cc4O)cc(Cl)c3Cl)c(O)c2)nn1 | inactive |  |  | > 100 µM |  | inactive
COc1ccccc1C(=O)c1c(-n2c(C(=O)c3ccccc3OC)cc(Cl)c2Cl)c(Cl)c(Cl)n1C |  |  |  | 64.9 µM | 15.5 µM | 
CCOC(=O)Cn1cc(-c2cc(O)c(C(=O)c3[nH]c(Cl)c(Cl)c3-n3c(C(=O)c4cc(Cl)c(-c5cn(CC(=O)OCC)nn5)cc4O)cc(Cl)c3Cl)cc2Cl)nn1 | inactive |  |  | > 100 µM |  | inactive
